Experimental data taken from ChEMBL document CHEMBL2413022, “3-Aryl-4-acyloxyethoxyfuran-2(5H)-ones as inhibitors of tyrosyl-tRNA synthetase: synthesis, molecular docking and antibacterial evaluation” (Bioorg Med Chem, 2013).
In brackets after ≈: the same amount, converted by molar mass.

How the values were obtained:
Candida albicans = experiment: Antifungal activity against Candida albicans ATCC 10231 by MTT assay; type: functional
Method in brief: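 LB medium; inoculum about 10⁵ cfu/mL with serially diluted compound (medium-only blank), incubated at 28 °C. MTT in PBS (3 mg/mL) added, 4–5 h at room temperature. Dye extracted 8–10 h in 10% SDS with 5% isopropanol and HCl. OD read at 570 nm, control OD 1.0–2.0; MIC50 from absorbance.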

Pseudomonas aeruginosa = experiment: Antibacterial activity against Pseudomonas aeruginosa ATCC 27853 by MTT assay; type: functional
Method in brief: (§1)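 LB medium; inoculum about 10⁵ cfu/mL added to serially diluted compound (medium-only blank) and incubated at 37 °C. Then MTT in PBS (3 mg/mL) added, 4–5 h at room temperature. Medium removed, dye extracted 8–10 h in 10% SDS with 5% isopropanol and HCl. Read OD 570 nm, control OD kept at 1.0–2.0; MIC50 taken from absorbance.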

Staphylococcus aureus = experiment: Antibacterial activity against Staphylococcus aureus ATCC 25923 by MTT assay; type: functional; method in brief: as §1
Escherichia coli = experiment: Antibacterial activity against Escherichia coli ATCC 35218 by MTT assay; type: functional; method in brief: as §1
[1] = Inhibition of Staphylococcus aureus tyrosyl-tRNA synthetase expressed in Escherichia coli using L-[ring-3,5-3H] tyrosine as substrate preincubated for 10 mins by liquid scintillation counting analysis
Method in brief: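 Enzyme purified to about 98% (SDS–PAGE). Aminoacylation at 37 °C, final 100 mM Tris/Cl pH 7.9, 50 mM KCl. TyrRS (0.2 nM) preincubated with a range of inhibitor concentrations for 10 min at room temperature, then pre-warmed mixture added. Aliquots quenched in ice-cold 7% TCA at set intervals, filtered, counted by liquid scintillation.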

Structure (SMILES)	MIC50 (Candida albicans)	MIC50 (Pseudomonas aeruginosa)	MIC50 (Staphylococcus aureus)	MIC50 (Escherichia coli)	IC50 [1]
CCn1cc(C(=O)O)c(=O)c2cc(F)c(N3CCNCC3)cc21 [NORFLOXACIN]	–	2.1 µg/mL (≈ 6.58 µM)	–	–	–
O=C1OCC(OCCOC(=O)c2cc(O)cc(O)c2)=C1c1ccccc1	> 100 µg/mL	14.4 µg/mL (≈ 40.4 µM)	2.2 µg/mL (≈ 6.17 µM)	> 100 µg/mL	6.7 µM
O=C1OCC(OCCOC(=O)c2ccc3cc(O)ccc3c2)=C1c1ccccc1	> 100 µg/mL	15.8 µg/mL (≈ 40.5 µM)	16.1 µg/mL (≈ 41.2 µM)	> 100 µg/mL	16.8 µM
O=C1OCC(OCCOC(=O)c2ccc(O)cc2O)=C1c1ccccc1	> 100 µg/mL	36.7 µg/mL (≈ 103 µM)	15.3 µg/mL (≈ 42.9 µM)	> 100 µg/mL	50.2 µM
O=C1OCC(OCCOC(=O)c2ccc(O)c(O)c2)=C1c1ccccc1	> 100 µg/mL	> 100 µg/mL	19.9 µg/mL (≈ 55.8 µM)	> 100 µg/mL	75.3 µM
O=C(Cc1cccc(Cl)c1)OCCOC1=C(c2ccc(Cl)cc2)C(=O)OC1	2.5 µg/mL (≈ 6.14 µM)	2.5 µg/mL (≈ 6.14 µM)	5.2 µg/mL (≈ 12.8 µM)	7.6 µg/mL (≈ 18.7 µM)	1.1 µM
O=C(Cc1ccc(F)cc1)OCCOC1=C(c2ccc(Cl)cc2)C(=O)OC1	15.6 µg/mL (≈ 39.9 µM)	13.2 µg/mL (≈ 33.8 µM)	14.9 µg/mL (≈ 38.1 µM)	> 100 µg/mL	5.7 µM
O=C(Cc1ccc(O)cc1)OCCOC1=C(c2ccc(Cl)cc2)C(=O)OC1	> 100 µg/mL	15.5 µg/mL (≈ 39.9 µM)	27.4 µg/mL (≈ 70.5 µM)	> 100 µg/mL	7.9 µM
O=C1OCC(OCCOC(=O)c2ccccc2[N+](=O)[O-])=C1c1ccccc1	> 100 µg/mL	35.5 µg/mL (≈ 96.1 µM)	24.3 µg/mL (≈ 65.8 µM)	17.5 µg/mL (≈ 47.4 µM)	18.2 µM
O=C(Cc1ccc(Cl)cc1)OCCOC1=C(c2ccc(Cl)cc2)C(=O)OC1	> 100 µg/mL	17.7 µg/mL (≈ 43.5 µM)	13.3 µg/mL (≈ 32.7 µM)	45.6 µg/mL (≈ 112 µM)	9.3 µM
NC[C@H]1O[C@H](O[C@H]2[C@H](O)[C@@H](O[C@H]3O[C@H](CO)[C@@H](O)[C@H](N)[C@H]3O)[C@H](N)C[C@@H]2N)[C@H](O)[C@@H](O)[C@@H]1O [KANAMYCIN]	–	–	1.5 µg/mL (≈ 3.1 µM)	3.5 µg/mL (≈ 7.22 µM)	–
O=C1OCC(OCCOC(=O)c2cccc(Cl)c2)=C1c1ccc(Cl)cc1	1.2 µg/mL (≈ 3.05 µM)	1.5 µg/mL (≈ 3.81 µM)	2 µg/mL (≈ 5.09 µM)	4.3 µg/mL (≈ 10.9 µM)	0.9 µM
O=C1OCC(OCCOC(=O)c2ccc3ccccc3c2)=C1c1ccccc1	> 100 µg/mL	18.1 µg/mL (≈ 48.3 µM)	21.9 µg/mL (≈ 58.5 µM)	> 100 µg/mL	17.7 µM
CC(=O)N1CCN(c2ccc(OCC3COC(Cn4ccnc4)(c4ccc(Cl)cc4Cl)O3)cc2)CC1 (centres undefined) [KETOCONAZOLE]	3.8 µg/mL (≈ 7.15 µM)	–	–	–	–
O=C(Cc1cccc(Br)c1)OCCOC1=C(c2ccc(Cl)cc2)C(=O)OC1	4.2 µg/mL (≈ 9.3 µM)	4.6 µg/mL (≈ 10.2 µM)	13.6 µg/mL (≈ 30.1 µM)	16.6 µg/mL (≈ 36.8 µM)	3.5 µM
O=C1OCC(OCCOC(=O)c2cccc(C(F)(F)F)c2)=C1c1ccccc1	> 100 µg/mL	2.4 µg/mL (≈ 6.12 µM)	17.5 µg/mL (≈ 44.6 µM)	23.3 µg/mL (≈ 59.4 µM)	4.3 µM
O=C(Cc1ccc(Br)cc1)OCCOC1=C(c2ccc(Cl)cc2)C(=O)OC1	13.1 µg/mL (≈ 29 µM)	20.6 µg/mL (≈ 45.6 µM)	13 µg/mL (≈ 28.8 µM)	14.3 µg/mL (≈ 31.7 µM)	16.7 µM
O=C1OCC(OCCOC(=O)c2cccc([N+](=O)[O-])c2)=C1c1ccccc1	> 100 µg/mL	> 100 µg/mL	> 100 µg/mL	9.4 µg/mL (≈ 25.5 µM)	> 100 µM
O=C1OCC(OCCOC(=O)c2ccc([N+](=O)[O-])cc2)=C1c1ccccc1	2.7 µg/mL (≈ 7.31 µM)	11.4 µg/mL (≈ 30.9 µM)	24.5 µg/mL (≈ 66.3 µM)	5 µg/mL (≈ 13.5 µM)	5.2 µM

The remaining lines, values ahead:

MIC50 (Candida albicans)	MIC50 (Pseudomonas aeruginosa)	MIC50 (Staphylococcus aureus)	MIC50 (Escherichia coli)	IC50 [1]	Structure (SMILES)
> 100 µg/mL	83.1 µg/mL (≈ 223 µM)	> 100 µg/mL	> 100 µg/mL	> 100 µM	O=C(Cc1cccc(Cl)c1)OCCOC1=C(c2ccccc2)C(=O)OC1
> 100 µg/mL	90.2 µg/mL (≈ 267 µM)	> 100 µg/mL	19.3 µg/mL (≈ 57 µM)	> 100 µM	Cc1ccccc1C(=O)OCCOC1=C(c2ccccc2)C(=O)OC1
78.4 µg/mL (≈ 219 µM)	14.5 µg/mL (≈ 40.4 µM)	17.2 µg/mL (≈ 47.9 µM)	> 100 µg/mL	8.8 µM	O=C1OCC(OCCOC(=O)c2ccc(Cl)cc2)=C1c1ccccc1
18.1 µg/mL (≈ 52.9 µM)	13.8 µg/mL (≈ 40.3 µM)	8.2 µg/mL (≈ 24 µM)	> 100 µg/mL	7.5 µM	O=C1OCC(OCCOC(=O)c2ccc(F)cc2)=C1c1ccccc1
> 100 µg/mL	16.7 µg/mL (≈ 49.4 µM)	15.8 µg/mL (≈ 46.7 µM)	> 100 µg/mL	8.1 µM	Cc1cccc(C(=O)OCCOC2=C(c3ccccc3)C(=O)OC2)c1
21.4 µg/mL (≈ 67.2 µM)	60.8 µg/mL (≈ 191 µM)	43 µg/mL (≈ 135 µM)	> 100 µg/mL	47.8 µM	CCCCCC(=O)OCCOC1=C(c2ccccc2)C(=O)OC1
> 100 µg/mL	44.8 µg/mL (≈ 138 µM)	22.8 µg/mL (≈ 70.1 µM)	18.6 µg/mL (≈ 57.2 µM)	26 µM	O=C1OCC(OCCOC(=O)c2cccnc2)=C1c1ccccc1
> 100 µg/mL	56.8 µg/mL (≈ 164 µM)	> 100 µg/mL	48.8 µg/mL (≈ 141 µM)	41 µM	CCCCCCCC(=O)OCCOC1=C(c2ccccc2)C(=O)OC1
> 100 µg/mL	47.8 µg/mL (≈ 140 µM)	24.9 µg/mL (≈ 73.2 µM)	15.7 µg/mL (≈ 46.1 µM)	41.4 µM	O=C1OCC(OCCOC(=O)c2ccccc2O)=C1c1ccccc1
23.4 µg/mL (≈ 69.2 µM)	37.7 µg/mL (≈ 111 µM)	18.3 µg/mL (≈ 54.1 µM)	> 100 µg/mL	17.8 µM	Cc1ccc(C(=O)OCCOC2=C(c3ccccc3)C(=O)OC2)cc1
88.7 µg/mL (≈ 306 µM)	98.1 µg/mL (≈ 338 µM)	41.3 µg/mL (≈ 142 µM)	> 100 µg/mL	84.6 µM	CCCC(=O)OCCOC1=C(c2ccccc2)C(=O)OC1
> 100 µg/mL	52.7 µg/mL (≈ 147 µM)	72.9 µg/mL (≈ 203 µM)	17.9 µg/mL (≈ 49.9 µM)	56.8 µM	O=C1OCC(OCCOC(=O)c2ccccc2Cl)=C1c1ccccc1
23 µg/mL (≈ 67.6 µM)	21.3 µg/mL (≈ 62.6 µM)	23.3 µg/mL (≈ 68.5 µM)	19.5 µg/mL (≈ 57.3 µM)	11.2 µM	O=C1OCC(OCCOC(=O)c2ccc(O)cc2)=C1c1ccccc1
> 100 µg/mL	13.4 µg/mL (≈ 41.3 µM)	17.8 µg/mL (≈ 54.9 µM)	> 100 µg/mL	12.8 µM	O=C1OCC(OCCOC(=O)c2ccccc2)=C1c1ccccc1
> 100 µg/mL	73.6 µg/mL (≈ 208 µM)	> 100 µg/mL	> 100 µg/mL	64.7 µM	COc1ccccc1C(=O)OCCOC1=C(c2ccccc2)C(=O)OC1
> 100 µg/mL	> 100 µg/mL	16.5 µg/mL (≈ 46.3 µM)	> 100 µg/mL	93.6 µM	O=C(Cc1ccc(F)cc1)OCCOC1=C(c2ccccc2)C(=O)OC1
> 100 µg/mL	2.9 µg/mL (≈ 7.37 µM)	24.8 µg/mL (≈ 63.1 µM)	13.9 µg/mL (≈ 35.3 µM)	5.2 µM	O=C1OCC(OCCOC(=O)c2cc(Cl)ccc2Cl)=C1c1ccccc1
22.9 µg/mL (≈ 58.2 µM)	21.3 µg/mL (≈ 54.2 µM)	18.2 µg/mL (≈ 46.3 µM)	12.8 µg/mL (≈ 32.6 µM)	16.5 µM	O=C1OCC(OCCOC(=O)c2ccc(Cl)cc2Cl)=C1c1ccccc1
92.3 µg/mL (≈ 232 µM)	> 100 µg/mL	> 100 µg/mL	> 100 µg/mL	83.8 µM	COc1ccc(CC(=O)OCCOC2=C(c3ccccc3)C(=O)OC2)cc1OC
> 100 µg/mL	68.1 µg/mL (≈ 192 µM)	22.5 µg/mL (≈ 63.5 µM)	53.6 µg/mL (≈ 151 µM)	> 100 µM	O=C(Cc1ccc(O)cc1)OCCOC1=C(c2ccccc2)C(=O)OC1
> 100 µg/mL	22 µg/mL (≈ 52.7 µM)	15.4 µg/mL (≈ 36.9 µM)	78.7 µg/mL (≈ 189 µM)	48.1 µM	O=C(Cc1ccc(Br)cc1)OCCOC1=C(c2ccccc2)C(=O)OC1
95.4 µg/mL (≈ 243 µM)	22.7 µg/mL (≈ 57.7 µM)	19.9 µg/mL (≈ 50.6 µM)	2.9 µg/mL (≈ 7.37 µM)	33.4 µM	O=C1OCC(OCCOC(=O)c2ccc(Cl)c(Cl)c2)=C1c1ccccc1
